Assays:
[1] = Modulation of P-gp (unknown origin) transfected in human MDA435/LCC6MDR cells assessed as reversible of paclitaxel resistance measured as IC50 for paclitaxel at 1 uM after 5 days by CellTiter 96 Aqueous assay
[2] = Modulation of BCRP (unknown origin) transfected in human HEK293/R2 cells assessed as potentiation of topotecan-induced cytotoxicity measured as topotecan IC50 at 1 uM after 5 days by MTS assay
[3] = Modulation of MRP1 (unknown origin) transfected in human 2008/MRP1 cells assessed as potentiation of doxorubicin-induced cytotoxicity measured as doxorubicin IC50 at 1 uM after 5 days by MTS assay
[4] = Modulation of P-gp (unknown origin) transfected in human MDA435/LCC6MDR cells assessed as reversing vinblastine resistance measured as cell survival after 5 days by MTS assay
[5] = Modulation of P-gp (unknown origin) transfected in human MDA435/LCC6MDR cells assessed as reversing doxorubicin resistance measured as cell survival after 5 days by MTS assay
[6] = Modulation of P-gp (unknown origin) transfected in human MDA435/LCC6MDR cells assessed as reversing vincristine resistance measured as cell survival after 5 days by MTS assay
[7] = Modulation of P-gp (unknown origin) transfected in human MDA435/LCC6MDR cells assessed as reversing paclitaxel resistance measured as cell survival after 5 days by MTS assay
[8] = molecular target: ATP-dependent translocase ABCB1 (Homo sapiens, UniProt P08183); assay: Modulation of P-gp (unknown origin) transfected in human MDA435/LCC6MDR cells assessed as reversible of paclitaxel resistance measured as IC50 for paclitaxel at 10 uM after 5 days by CellTiter 96 Aqueous assay
Summary of the method: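 They were held 5 days at 37 °C and viability read by CellTiter 96 AQueous (MTS). […] RF = IC50 of PTX without modulator / IC50 with modulator.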

Sequence of ATP-dependent translocase ABCB1 (P08183 whole entry): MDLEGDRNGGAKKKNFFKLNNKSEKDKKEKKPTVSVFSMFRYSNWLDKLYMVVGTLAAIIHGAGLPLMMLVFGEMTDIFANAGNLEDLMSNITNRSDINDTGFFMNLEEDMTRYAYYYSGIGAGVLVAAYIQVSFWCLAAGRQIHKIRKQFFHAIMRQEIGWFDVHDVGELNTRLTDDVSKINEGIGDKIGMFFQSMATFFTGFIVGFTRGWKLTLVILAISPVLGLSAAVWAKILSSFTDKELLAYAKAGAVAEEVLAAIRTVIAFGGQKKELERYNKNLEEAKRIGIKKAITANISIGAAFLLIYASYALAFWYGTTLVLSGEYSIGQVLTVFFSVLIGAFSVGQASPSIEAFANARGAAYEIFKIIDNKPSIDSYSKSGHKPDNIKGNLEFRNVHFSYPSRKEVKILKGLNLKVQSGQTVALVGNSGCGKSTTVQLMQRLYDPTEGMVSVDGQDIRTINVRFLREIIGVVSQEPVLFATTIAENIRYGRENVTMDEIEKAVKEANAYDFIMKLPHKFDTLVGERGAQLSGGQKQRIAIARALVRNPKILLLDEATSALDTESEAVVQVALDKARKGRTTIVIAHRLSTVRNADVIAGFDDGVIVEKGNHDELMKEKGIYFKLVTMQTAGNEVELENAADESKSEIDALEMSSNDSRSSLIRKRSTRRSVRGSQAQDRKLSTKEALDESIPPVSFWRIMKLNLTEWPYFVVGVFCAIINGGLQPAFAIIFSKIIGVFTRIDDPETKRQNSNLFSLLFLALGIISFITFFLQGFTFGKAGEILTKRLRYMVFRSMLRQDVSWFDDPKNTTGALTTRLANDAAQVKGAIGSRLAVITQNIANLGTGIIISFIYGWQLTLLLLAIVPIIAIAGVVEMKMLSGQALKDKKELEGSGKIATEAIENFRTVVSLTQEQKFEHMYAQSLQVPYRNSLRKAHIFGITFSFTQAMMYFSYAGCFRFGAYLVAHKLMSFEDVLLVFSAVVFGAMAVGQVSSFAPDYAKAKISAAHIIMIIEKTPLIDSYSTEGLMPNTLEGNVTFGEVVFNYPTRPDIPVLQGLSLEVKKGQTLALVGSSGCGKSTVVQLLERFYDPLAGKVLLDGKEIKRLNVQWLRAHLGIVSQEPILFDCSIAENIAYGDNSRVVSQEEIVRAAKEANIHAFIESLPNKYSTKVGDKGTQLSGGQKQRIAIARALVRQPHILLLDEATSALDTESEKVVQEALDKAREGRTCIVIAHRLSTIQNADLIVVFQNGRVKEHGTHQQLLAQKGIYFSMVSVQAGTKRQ

SMILES | IC50 [1] [nM] | other results
COc1ccc(/C=C/C(=O)O[C@@H]2Cc3c(OC)cc(OC)cc3O[C@@H]2c2cc(OC)c(OC)c(OC)c2)cc1 | 22 | 
COc1cc(OC)c2c(c1)O[C@H](c1cc(OC)c(OC)c(OC)c1)[C@H](OC(=O)c1cccc(F)c1)C2 | 97 | 
COc1cc(OC)c2c(c1)O[C@H](c1cc(OC)c(OC)c(OC)c1)[C@H](OC(=O)c1ccc(F)c(NC(=O)c3ccc(OC)c(OC)c3)c1)C2 | 3 | IC50 [2]: 176 nM; IC50 [3]: 434 nM; EC50 [4]: 193 nM; EC50 [5]: 139 nM; EC50 [6]: 181 nM; EC50 [7]: 159 nM
COc1cc(OC)c2c(c1)O[C@H](c1cc(OC)c(OC)c(OC)c1)[C@H](OC(=O)Cc1ccc(OC)c(OC)c1)C2 | 32 | 
COc1cc(OC)c2c(c1)O[C@H](c1cc(OC)c(OC)c(OC)c1)[C@H](OC(=O)CCc1cc(OC)c(OC)c(OC)c1)C2 | 18 | 
O=C(O[C@@H]1Cc2c(O)cc(O)cc2O[C@@H]1c1cc(O)c(O)c(O)c1)c1cc(O)c(O)c(O)c1 [(-)-Epigallocatechin-3-o-gallate] | 124 | IC50 [8]: 123 nM
COc1cccc(C(=O)O[C@@H]2Cc3c(OC)cc(OC)cc3O[C@@H]2c2cc(OC)c(OC)c(OC)c2)c1 | 45 | 
COc1cc(OC)c2c(c1)O[C@H](c1cc(OC)c(OC)c(OC)c1)[C@H](OC(=O)c1ccc(F)cc1)C2 | 53 | 
COc1cc(OC)c2c(c1)O[C@H](c1cc(OC)c(OC)c(OC)c1)[C@H](OC(=O)CCc1ccc(OC)c(OC)c1)C2 | 19 | 
COc1cc(OC)c2c(c1)O[C@H](c1cc(OC)c(OC)c(OC)c1)[C@H](OC(=O)/C=C/c1ccc(OC)c(OC)c1)C2 | 8.7 | EC50 [4]: 123 nM; EC50 [5]: 160 nM; EC50 [6]: 167 nM; EC50 [7]: 157 nM
COc1ccc(/C=C/C(=O)O[C@H]2C(=O)c3c(OC)cc(OC)cc3O[C@@H]2c2cc(OC)c(OC)c(OC)c2)cc1 | 41 | 
COc1cc(OC)c2c(c1)O[C@H](c1cc(OC)c(OC)c(OC)c1)[C@H](OC(=O)c1ccc(OC)c(OC)c1)C2 | 20 | 
COc1cc(OC)c2c(c1)O[C@H](c1cc(OC)c(OC)c(OC)c1)[C@H](OC(=O)c1ccc(F)c(NC(C)=O)c1)C2 | 15 | 
COc1cc(OC)c2c(c1)O[C@H](c1cc(OC)c(OC)c(OC)c1)[C@@H](OC(=O)c1ccc(OC)c(OC)c1)C2 | 12 | 
COc1cc(OC)c2c(c1)O[C@H](c1cc(OC)c(OC)c(OC)c1)[C@H](OC(=O)c1ccc(F)c(N(C)C)c1)C2 | 36 | 
CCOc1cc(C(=O)O[C@@H]2Cc3c(OC)cc(OC)cc3O[C@@H]2c2cc(OC)c(OC)c(OC)c2)cc(OCC)c1OCC | 113 | 
COc1cc(OC)c2c(c1)O[C@H](c1cc(OC)c(OC)c(OC)c1)[C@H](OC(=O)/C=C/c1cc(OC)c(OC)c(OC)c1)C2 |  | IC50 [2]: 357 nM; IC50 [3]: 322 nM
COc1cc(OC)c2c(c1)O[C@H](c1cc(OC)c(OC)c(OC)c1)[C@@H](OC(=O)c1ccc(F)c(NC(=O)c3ccc(OC)c(OC)c3)c1)C2=O | 9.4 | 
COc1cc(OC)c2c(c1)O[C@H](c1cc(OC)c(OC)c(OC)c1)[C@@H](OC(=O)c1cc(OC)c(OC)c(OC)c1)C2=O | 44 | 
C=CCOc1cc(C(=O)O[C@H]2C(=O)c3c(OC)cc(OC)cc3O[C@@H]2c2cc(OC)c(OC)c(OC)c2)cc(OCC=C)c1OCC=C | 32 | 
COc1cc(OC)c2c(c1)O[C@H](c1cc(OC)c(OC)c(OC)c1)[C@H](OC(=O)c1ccc(F)c(NC(=O)c3ccc(F)c(NC(=O)c4cc(OC)c(OC)c(OC)c4)c3)c1)C2 | 13 | 

SMILES | IC50 [1] [nM] | other results
CC(=O)Oc1cc(OC(C)=O)c2c(c1)O[C@H](c1cc(OC(C)=O)c(OC(C)=O)c(OC(C)=O)c1)[C@H](OC(=O)c1cc(OC(C)=O)c(OC(C)=O)c(OC(C)=O)c1)C2 | 176 | 
COc1cc(OC)c2c(c1)O[C@H](c1cc(OC)c(OC)c(OC)c1)[C@@H](OC(=O)c1ccc(F)c(NC(=O)/C=C/c3cc(OC)c(OC)c(OC)c3)c1)C2 |  | EC50 [7]: 225 nM
C=CCOc1cc(C(=O)O[C@@H]2Cc3c(OC)cc(OC)cc3O[C@@H]2c2cc(OC)c(OC)c(OC)c2)cc(OCC=C)c1OCC=C | 12 | 
COc1cc(OC)c2c(c1)O[C@H](c1cc(OC)c(OC)c(OC)c1)[C@@H](OC(=O)c1ccc(F)c(NC(=O)/C=C/c3ccc(OC)c(OC)c3)c1)C2 | 6.6 | EC50 [7]: 280 nM
COc1ccc(C(=O)O[C@H]2Cc3c(OC)cc(OC)cc3O[C@@H]2c2cc(OC)c(OC)c(OC)c2)cc1 | 67 | 
COc1ccc(CCC(=O)O[C@@H]2Cc3c(OC)cc(OC)cc3O[C@@H]2c2cc(OC)c(OC)c(OC)c2)cc1 | 40 | 
COc1cc(OC)c2c(c1)O[C@H](c1cc(OC)c(OC)c(OC)c1)[C@@H](O)C2 | 136 | 
COc1ccc(/C=C/C(=O)O[C@H]2Cc3c(OC)cc(OC)cc3O[C@@H]2c2cc(OC)c(OC)c(OC)c2)cc1 | 19 | 
COc1cc(OC)c2c(c1)O[C@H](c1cc(OC)c(OC)c(OC)c1)[C@@H](OC(C)=O)C2=O | 107 | 
COc1ccc(C(=O)O[C@H]2C(=O)c3c(OC)cc(OC)cc3O[C@@H]2c2cc(OC)c(OC)c(OC)c2)cc1 | 48 | 
COc1ccc(C(=O)O[C@@H]2Cc3c(OC)cc(OC)cc3O[C@@H]2c2cc(OC)c(OC)c(OC)c2)cc1 | 148 | 
COc1cc(OC)c2c(c1)O[C@H](c1cc(OC)c(OC)c(OC)c1)[C@@H](OC(=O)c1ccc(F)c(NC(=O)c3cc(OC)c(OC)c(OC)c3)c1)C2=O | 37 | 
COc1ccc(CC(=O)O[C@@H]2Cc3c(OC)cc(OC)cc3O[C@@H]2c2cc(OC)c(OC)c(OC)c2)cc1 | 34 | 
COc1cc(OC)c2c(c1)O[C@H](c1cc(OC)c(OC)c(OC)c1)[C@@H](OC(=O)c1ccc(OC)c(OC)c1)C2=O | 37 | 
COc1cc(OC)c2c(c1)O[C@H](c1cc(OC)c(OC)c(OC)c1)[C@@H](OC(=O)c1ccc(F)c(NC(=O)c3ccc(OC)c(OC)c3)c1)C2 |  | IC50 [2]: 45 nM; IC50 [3]: 142 nM; EC50 [4]: 173 nM; EC50 [5]: 208 nM; EC50 [6]: 147 nM; EC50 [7]: 171 nM
COc1cc(OC)c2c(c1)O[C@H](c1cc(OC)c(OC)c(OC)c1)[C@@H](OC(=O)c1ccc(F)c(NC(=O)/C=C/c3cc(OC)c(OC)c(OC)c3)c1)C2=O | 28 | 
COc1cc(OC)c2c(c1)O[C@H](c1cc(OC)c(OC)c(OC)c1)[C@H](OC(=O)c1ccc(F)c(NC(=O)c3cc(OC)c(OC)c(OC)c3)c1)C2 | 3.3 | IC50 [2]: 207 nM; IC50 [3]: 418 nM; EC50 [7]: 214 nM
COc1cc(OC)c2c(c1)O[C@H](c1cc(OC)c(OC)c(OC)c1)[C@H](OC(=O)c1ccc(F)c(NC(=O)/C=C/c3cc(OC)c(OC)c(OC)c3)c1)C2 | 6.2 | 
COc1cc(OC)c2c(c1)O[C@H](c1cc(OC)c(OC)c(OC)c1)[C@@H](OC(=O)c1ccc(F)c(NC(=O)c3cc(OC)c(OC)c(OC)c3)c1)C2 |  | IC50 [2]: 38 nM; IC50 [3]: 141 nM; EC50 [4]: 108 nM; EC50 [5]: 107 nM; EC50 [6]: 102 nM; EC50 [7]: 140 nM
COc1cc(OC)c2c(c1)O[C@H](c1cc(OC)c(OC)c(OC)c1)[C@H](OC(=O)c1ccc(F)c(NC(=O)c3ccc(F)c(NC(=O)c4ccc(OC)c(OC)c4)c3)c1)C2 | 14 | 

— BindingDB's records for doi:10.1021/acs.jmedchem.5b00085 (The Hong Kong Polytechnic University, 2015)
